Converted amounts (≈) assume the structure as drawn.
Key:
Format in all cases: functional
Culex pipiens pallens [1] = assay: Insecticidal activity against Culex pipiens pallens (mosquito) fourth-instar larvae assessed as insect mortality measured 24 hr post compound exposure by dipping method; conditions: for LC50: Culex pipiens, 24 h
Culex pipiens pallens [2] = assay: Potency index, ratio of LC50 for cypermethrin to LC50 for test compound against Culex pipiens pallens (mosquito) fourth-instar larvae assessed as insect mortality measured 24 hr post compound exposure by dipping method
Mythimna separata = assay: Insecticidal activity against Mythimna separata (Oriental armyworm) grown on compound pre-treated corn leaves assessed as insect mortality measured 48 hr post compound exposure
In short: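 Leaves on filter paper in Petri dishes dipped 5 s in test solutions (acetone, diluted with water) and air-dried, then infested with 10 third-instar larvae; concentrations 500.0 down to 0.25 mg L-1; triplicate per concentration; 26 ± 1 °C, 70 ± 10% RH; percentage mortality at 48 h.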

Compound | LC95 (Culex pipiens pallens [1]) | LC50 (Culex pipiens pallens [1]) | RatioLC50 (Culex pipiens pallens [2]) | LC50 (Mythimna separata)
CC1(C)[C@H](/C=C/Cl)[C@H]1CC(=O)OCc1c(F)c(F)cc(F)c1F (relative stereo) | 0.358 µg/mL (≈ 1.02 µM) | 0.249 µg/mL (≈ 0.71 µM) | 4.3 | 
C=CCC1=C(C)C(COC(=O)C[C@H]2[C@@H](/C=C/Br)C2(C)C)CC1=O (relative stereo) | 0.7054 µg/mL (≈ 1.85 µM) | 0.44 µg/mL (≈ 1.15 µM) | 2.4 | 
CC1(C)C(C=C(Cl)Cl)C1C(=O)OC(C#N)c1cccc(Oc2ccccc2)c1 (stereo not drawn) [ALPHA-CYPERMETHRIN] | 0.0286 µg/mL (≈ 0.0687 µM) | 0.0106 µg/mL (≈ 0.0255 µM) | 100 | 
CC1(C)[C@H](C(=O)O[C@H](C#N)c2cccc(Oc3ccccc3)c2)[C@@H]1C=C(Br)Br [DELTAMETHRIN] | 0.0033 µg/mL (≈ 0.00653 µM) | 0.0012 µg/mL (≈ 0.00238 µM) | 883 | 0.149 µg/mL (≈ 0.294 µM)

— ChEMBL document CHEMBL3045155, “Design, synthesis, and insecticidal activities of novel monohalovinylated pyrethroids” (2011)
